Results as given in publication PMC11671551 (Cancer Chemotherapy and Pharmacology, 2024).
Like-named read-outs stand apart in the source and are kept apart here.

Tests used:
[1] = population pharmacokinetic analysis, patient weighing 100 kg; cited from earlier work
[2] = assay type: in vivo, human; settings: for Serum concentration, mean: trough
In short: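 mRCC patients recruited prospectively (March 2020–January 2022) on oral sunitinib, 2 weeks on/1 week off, with physician-set dose. Blood (5 mL) was drawn at outpatient visits 7–14 days into each cycle, 24 h post-dose or just before the next dose. It was spun at 1,500 ×g, 4 °C, 10 min, and the serum stored at -25 °C. Parent drug, N-desethyl and N-oxide were quantified by LC-MS/MS (LLOQ 2.5, 2.5, 0.1 ng/mL). Concentration/dose ratios were correlated with treatment duration by Pearson.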

[3] = Adverse events in mRCC patients receiving long-term sunitinib; assay type: in vivo, human
[4] = Pt1, maintenance dose 25 mg, 421–630 days after initiation
[5] = Pt1, maintenance dose 25 mg, 631–840 days after initiation
[6] = Pt1, maintenance dose 25 mg, 841–1050 days after initiation
[7] = Pt1, maintenance dose 25 mg, 1051–1260 days after initiation
[8] = Pt1, maintenance dose 25 mg, 1261–1470 days after initiation
[9] = Pt2, maintenance dose 25 mg, 631–840 days after initiation
[10] = Pt2, maintenance dose 25 mg, 841–1050 days after initiation
[11] = Pt3, maintenance dose 25 mg, 1051–1260 days after initiation
[12] = Pt3, maintenance dose 25 mg, 1261–1470 days after initiation
[13] = Pt3, maintenance dose 25 mg, 1471–1680 days after initiation
[14] = Pt3, maintenance dose 25 mg, 1681–1890 days after initiation
[15] = Pt4, maintenance dose 25 mg, 1891–2100 days after initiation
[16] = Pt5, maintenance dose 37.5 mg, 1261–1470 days after initiation
[17] = Pt5, maintenance dose 37.5 mg, 1471–1680 days after initiation
[18] = Pt5, maintenance dose 37.5 mg, 1681–1890 days after initiation
[19] = Pt6, maintenance dose 50 mg, 0–210 days after initiation
[20] = Pt6, maintenance dose 50 mg, 211–420 days after initiation
[21] = Pt6, maintenance dose 50 mg, 421–630 days after initiation
[22] = Pt7, maintenance dose 25 mg, 0–210 days after initiation
[23] = sunitinib C/D decreased group (n=3)
[24] = sunitinib C/D non-decreased group (n=4)
[25] = after follow-up, sunitinib C/D decreased group (n=3)
[26] = after follow-up, sunitinib C/D non-decreased group (n=4)
[27] = baseline, sunitinib C/D decreased group (n=3)
[28] = baseline, sunitinib C/D non-decreased group (n=4)

Pearson's correlation coefficient r between C/D ratio and treatment duration ([2]; Pt1) | Serum concentration, mean [2, 4] | Serum concentration, mean [2, 5] | Serum concentration, mean [2, 6] | Serum concentration, mean [2, 7] | Serum concentration, mean [2, 8] | Pearson's correlation coefficient r between C/D ratio and treatment duration ([2]; Pt2) | Serum concentration, mean [2, 9] | Serum concentration, mean [2, 10] | Serum concentration, mean [2, 11] | Serum concentration, mean [2, 12] | Serum concentration, mean [2, 13] | Serum concentration, mean [2, 14] | Serum concentration, mean [2, 15] | Serum concentration, mean [2, 16] | Serum concentration, mean [2, 17] | Serum concentration, mean [2, 18] | Serum concentration, mean [2, 19] | Serum concentration, mean [2, 20] | Serum concentration, mean [2, 21] | Compound | other results
-0.608 | 44.0 ng/mL | 48.3 ng/mL | 41.2 ng/mL | 33.1 ng/mL | 26.2 ng/mL | -0.555 | 86.7 ng/mL | 73.5 ng/mL | 59.5 ng/mL | 54.9 ng/mL | 64.1 ng/mL | 54.1 ng/mL | 54.5 ng/mL | 42.2 ng/mL | 44.7 ng/mL | 39.4 ng/mL | 71.0 ng/mL | 65.8 ng/mL | 37.5 ng/mL | CCN(CC)CCNC(=O)c1c(C)[nH]c(/C=C2\C(=O)Nc3ccc(F)cc32)c1C [Sunitinib, sunitinib, reference compound] | Maximum variation in Vd/F [1]: 14%; Pearson's correlation coefficient r between C/D ratio and treatment duration ([2]; Pt6): -0.590; Serum concentration, mean [2, 22]: 31.1 ng/mL; Patients with grade 2 or higher anorexia ([3]; all 7 patients, five patients): 71.4%; Patients with anorexia (any grade) ([3]; all 7 patients, six patients): 85.7%; Anorexia Grade 0, number of patients [3, 23]: 1 n; Anorexia Grade 1, number of patients [3, 23]: 0 n; Anorexia Grade 2, number of patients [3, 23]: 1 n; Anorexia Grade 3, number of patients [3, 23]: 1 n; Diarrhea Grade 0, number of patients [3, 23]: 2 n; Diarrhea Grade 1, number of patients [3, 23]: 1 n; Anorexia Grade 0, number of patients [3, 24]: 0 n; Anorexia Grade 1, number of patients [3, 24]: 1 n; Anorexia Grade 2, number of patients [3, 24]: 2 n; Anorexia Grade 3, number of patients [3, 24]: 1 n; Diarrhea Grade 0, number of patients [3, 24]: 2 n; Diarrhea Grade 1, number of patients [3, 24]: 2 n
-0.756 | 0.68 ng/mL | 0.59 ng/mL | 0.40 ng/mL | 0.29 ng/mL | 0.10 ng/mL | -0.838 | 1.10 ng/mL | 0.71 ng/mL | 0.99 ng/mL | 0.58 ng/mL | 0.53 ng/mL | 0.32 ng/mL | 1.35 ng/mL | 0.56 ng/mL | 0.57 ng/mL | 0.36 ng/mL | 0.56 ng/mL | 0.55 ng/mL | 0.17 ng/mL | CC[N+]([O-])(CC)CCNC(=O)c1c(C)[nH]c(/C=C2\C(=O)Nc3ccc(F)cc32)c1C [Sunitinib N-oxide, sunitinib N-oxide] | Pearson's correlation coefficient r between C/D ratio and treatment duration ([2]; Pt6): -0.752; Serum concentration, mean [2, 22]: 0.24 ng/mL; Sunitinib N-oxide/sunitinib concentration ratio, median (min–max) [2, 25]: 0.004 (0.004–0.009); Sunitinib N-oxide/sunitinib concentration ratio, median (min–max) [2, 26]: 0.006 (0.004–0.029); Sunitinib N-oxide/sunitinib concentration ratio, median (min–max) [2, 27]: 0.013 (0.010–0.021); Sunitinib N-oxide/sunitinib concentration ratio, median (min–max) [2, 28]: 0.016 (0.014–0.026)
-0.282 | 9.0 ng/mL | 11.0 ng/mL | 10.4 ng/mL | 9.6 ng/mL | 6.9 ng/mL | -0.500 | 22.7 ng/mL | 20.9 ng/mL | 13.2 ng/mL | 12.5 ng/mL | 15.5 ng/mL | 14.6 ng/mL | 11.0 ng/mL | 12.6 ng/mL | 12.1 ng/mL | 14.7 ng/mL | 30.4 ng/mL | 27.7 ng/mL | 30.4 ng/mL | CCNCCNC(=O)c1c(C)[nH]c(/C=C2\C(=O)Nc3ccc(F)cc32)c1C [N-desethyl sunitinib] | Serum concentration, mean [2, 22]: 17.8 ng/mL; N-desethyl sunitinib/sunitinib concentration ratio, median (min–max) [2, 25]: 0.29 (0.26–0.63); N-desethyl sunitinib/sunitinib concentration ratio, median (min–max) [2, 26]: 0.30 (0.16–0.54); N-desethyl sunitinib/sunitinib concentration ratio, median (min–max) [2, 27]: 0.28 (0.23–0.46); N-desethyl sunitinib/sunitinib concentration ratio, median (min–max) [2, 28]: 0.30 (0.19–0.44)
